# Legend:
# [1] = Cytotoxicity against human BEAS2B cells after 48 hrs by MTS assay; assay type: cell-based; details: BEAS-2B
# SW480 = assay: Cytotoxicity against human SW480 cells after 48 hrs by MTS assay; assay type: functional, cell-based; details: SW480, 48 h
# Procedure, shortened: (§1)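 Cells were kept in RPMI-1640 or DMEM with 10% FBS at 37 °C under 5% CO2 and seeded at 1 × 10^5 cells/mL, with adherent cells allowed 12 h to attach. Compounds were tested at 0.064, 0.32, 1.6, 8 and 40 μM, in triplicate, for 48 h at 37 °C. Cisplatin and paclitaxel were the positive controls. MTS was then added for 4 h and absorbance read at […]. IC50 was calculated by the Reed and Muench method.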
# MCF7 = assay: Cytotoxicity against human MCF7 cells after 48 hrs by MTS assay; assay type: functional, cell-based; details: MCF7, 48 h; procedure, shortened: as §1
# A549 = assay: Cytotoxicity against human A549 cells after 48 hrs by MTS assay; assay type: functional, cell-based; details: A549, 48 h; procedure, shortened: as §1
# SMMC-7721 = assay: Cytotoxicity against human SMMC7721 cells after 48 hrs by MTS assay; assay type: functional, cell-based; details: SMMC-7721, 48 h; procedure, shortened: as §1
# HL-60 = assay: Cytotoxicity against human HL60 cells after 48 hrs by MTS assay; assay type: functional, cell-based; details: HL-60, 48 h; procedure, shortened: as §1
SMILES,IC50 [1],IC50 (SW480),IC50 (MCF7),IC50 (A549),IC50 (SMMC-7721),IC50 (HL-60)
C=C1C(=O)[C@@]23[C@H](O)C[C@@H]4C(C)(C)[C@@H](OC(C)=O)CC[C@@]4(C)[C@@H]2[C@H](O)C[C@@H]1[C@H]3O,2800 nM,1400 nM,3400 nM,3.5 µM,1.1 µM,2.5 µM
C=C1C(=O)[C@@]23[C@H](O)C[C@@H]4C(C)(C)[C@@H](OC(C)=O)CC[C@@]4(C)[C@@H]2[C@@H](O)C[C@@H]1[C@H]3O,> 10000 nM,5500 nM,> 10000 nM,> 10 µM,3.8 µM,9.7 µM
C=C1C(=O)[C@@]23[C@H](O)C[C@@H]4C(C)(C)[C@@H](OC(C)=O)CC[C@@]4(C)[C@@H]2C(=O)C[C@@H]1[C@H]3O,2000 nM,1600 nM,2500 nM,2.7 µM,3 µM,2.8 µM
C=C1C(=O)[C@@]23[C@H](O)C[C@@H]4C(C)(C)C(=O)CC[C@@]4(C)[C@@H]2[C@H](O)C[C@@H]1[C@H]3O,> 10000 nM,8100 nM,> 10000 nM,> 10 µM,> 10 µM,> 10 µM
C=C1C(=O)[C@@]23[C@H](O)C[C@@H]4C(C)(C)[C@@H](O)CC[C@@]4(C)[C@@H]2C(=O)C[C@@H]1[C@H]3O,> 10000 nM,7600 nM,> 10000 nM,> 10 µM,> 10 µM,> 10 µM
C=C1C(=O)[C@@]23[C@H](O)C[C@@H]4C(C)(C)C(=O)CC[C@@]4(C)[C@@H]2C(=O)C[C@@H]1[C@H]3O,3100 nM,2200 nM,3100 nM,6.4 µM,4.9 µM,3.3 µM
C=C1C(=O)[C@@]23[C@H](O)C[C@@H]4C(C)(C)[C@@H](OC(C)=O)CC[C@@]4(C)[C@@H]2C=C[C@@H]1[C@H]3O,880 nM,2800 nM,1700 nM,3.1 µM,2.8 µM,2.1 µM
C=C1C(=O)[C@@]23[C@H](O)C[C@@H]4C(C)(C)[C@@H](OC(C)=O)CC[C@@]4(C)[C@@H]2[C@@H]2O[C@@H]2[C@@H]1[C@H]3O,730 nM,1800 nM,3000 nM,1.1 µM,1.3 µM,0.65 µM
C=C1C(=O)[C@@]23[C@H](O)C[C@@H]4[C@@](C)(COC(C)=O)CCC[C@@]4(C)[C@@H]2C(=O)C[C@@H]1[C@H]3O,870 nM,1700 nM,1800 nM,0.94 µM,0.96 µM,0.71 µM
COC[C@H]1C(=O)[C@@]23[C@H](O)C[C@@H]4C(C)(C)[C@@H](OC(C)=O)CC[C@@]4(C)[C@@H]2C(=O)C[C@@H]1[C@H]3O,2500 nM,2000 nM,2500 nM,2.9 µM,4 µM,3.7 µM
CCOC[C@@H]1C(=O)[C@@]23[C@H](O)C[C@@H]4C(C)(C)[C@@H](OC(C)=O)CC[C@@]4(C)[C@@H]2C(=O)C[C@@H]1[C@H]3O,> 10000 nM,> 10000 nM,> 10000 nM,> 10 µM,> 10 µM,> 10 µM
CCOC[C@H]1C(=O)[C@@]23[C@H](O)C[C@@H]4C(C)(C)[C@@H](OC(C)=O)CC[C@@]4(C)[C@@H]2C(=O)C[C@@H]1[C@H]3O,2800 nM,3000 nM,3100 nM,3.5 µM,3.5 µM,3.3 µM
COC[C@@H]1C(=O)[C@@]23[C@H](O)C[C@@H]4C(C)(C)C(=O)CC[C@@]4(C)[C@@H]2C(=O)C[C@@H]1[C@H]3O,> 10000 nM,> 10000 nM,> 10000 nM,> 10 µM,> 10 µM,> 10 µM
COC[C@@H]1C(=O)[C@@]23[C@H](O)C[C@@H]4[C@@](C)(COC(C)=O)CCC[C@@]4(C)[C@@H]2C(=O)C[C@@H]1[C@H]3O,> 10000 nM,6700 nM,> 10000 nM,> 10 µM,> 10 µM,> 10 µM
COC[C@H]1C(=O)[C@@]23[C@H](O)C[C@@H]4[C@@](C)(COC(C)=O)CCC[C@@]4(C)[C@@H]2C(=O)C[C@@H]1[C@H]3O,3000 nM,2600 nM,2000 nM,3 µM,3.5 µM,2.8 µM
CC(=O)O[C@H]1C(=O)[C@@]2(C)[C@H]([C@H](OC(=O)c3ccccc3)[C@]3(O)C[C@H](OC(=O)[C@H](O)[C@@H](NC(=O)c4ccccc4)c4ccccc4)C(C)=C1C3(C)C)[C@]1(OC(C)=O)CO[C@@H]1C[C@@H]2O [PACLITAXEL],580 nM,< 8 nM,< 8 nM,< 0.008 µM,< 0.008 µM,< 0.008 µM

# Source: ChEMBL document CHEMBL3091463, “Cytotoxic ent-kaurane diterpenoids from Salvia cavaleriei” (J Nat Prod, 2013)
